The values that follow come from ChEMBL document CHEMBL1125147, “Nonsteroidal cardiotonics. 3. New 4,5-dihydro-6-(1H-indol-5-yl)pyridazin-3(2H)-ones and related compounds with positive inotropic activities” (1990).

Assay [1] concerns Rattus norvegicus. As to the kind of experiment: Effective dose required to produce an increase in dP/dt by 1500 mmHg/s from that of the control in the anesthetized rats. It is filed as functional. The method, boiled down:
(§1)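 Male SPF Sprague–Dawley rats (350–450 g), thiabutarbital sodium 80–100 mg/kg ip, tracheotomized. LV pressure measured by a Millar microtip catheter passed via the right carotid artery. Compounds given as jugular iv bolus (0.5 mL/kg) in increasing doses every 10 min. Readings taken 10 min post-dose as steady state. ED1.5 (dP/dt +1500 mmHg/s at LVP 50 mmHg) from log-linear regression, log means. Max = peak rise in dP/dt and the dose giving it.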

The subject of assay [2] is Felis catus. As to the kind of experiment: Effective dose required to produce an increase in dP/dt by 1500 mmHg/s from that of the control in the anesthetized cats. It is filed as functional. The method, boiled down: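 Cats of both sexes, pentobarbitone 45 mg/kg ip plus 0.1 mg/kg min infusion, pump-ventilated, open chest. Dextran 10 mL/kg iv and desacetylmetipranolol 0.3 mg/kg iv for β-blockade failure. LV pressure by Millar tip catheter via the auricle. Increasing iv bolus doses every 10 min, read at 10 min. ED1.5 (dP/dt +1500 mmHg/s at LVP 50 mmHg) by log-linear regression, log means.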

For assay [3], the system named is Rattus norvegicus. The experiment in a line: Maximum increase in dP/dt from that of the control in the anesthetized rats at dose 10.0 mg/kg. It is filed as functional. The essentials:
as §1

In assay [4] the test system is Felis catus. The experiment in a line: Maximum increase in dP/dt from that of the control in the anesthetized cats at dose 10.0 mg/kg.

As for `O=C1COC(c2ccc3[nH]c(-c4ccncc4)cc3c2)=NN1`, the ED1.5 in the assay with Rattus norvegicus [1] is 0.7 mg/kg.

`Oc1cnc(-c2ccc3[nH]c(-c4ccncc4)cc3c2)cn1` displayed an ED1.5 with Rattus norvegicus [1] of 0.15 mg/kg.

`O=C1CCC(c2ccc3[nH]c(-c4ccncc4)cc3c2)=NN1` came in with an ED1.5 in the assay on Rattus norvegicus [1] of 0.04 mg/kg.

Compound `O=C1CCC(c2ccc3[nH]c(-c4ccnnc4)cc3c2)=NN1` displayed an ED1.5 with Rattus norvegicus [1] of 0.02 mg/kg.

`CCc1c(-c2ccncc2)[nH]c2ccc(C3=NNC(=O)CC3)cc12` returned an ED1.5 with Rattus norvegicus [1] of 1.1 mg/kg.

In the case of `CC1CC(=O)NN=C1c1ccc2[nH]c(-c3ccncc3)cc2c1` (stereo not given), the ED1.5 in the assay on Felis catus [2] worked out at 0.007 mg/kg; in the assay with Rattus norvegicus [1], 0.02 mg/kg.

Compound `O=C1CCC(c2ccc3[nH]c(-c4cccnc4)cc3c2)=NN1` showed an ED1.5 with Rattus norvegicus [1] of 2.5 mg/kg.

Regarding `O=C1CCC(c2ccc3[nH]c(-c4ccccc4O)cc3c2)=NN1`, the ED1.5 in the assay on Rattus norvegicus [1] amounted to 1.04 mg/kg.

In the assay on Rattus norvegicus [1], `O=C1CCC(c2ccc3[nH]c(-c4cscn4)cc3c2)=NN1` had an ED1.5 of 0.26 mg/kg.

As to `Cc1c(-c2ccncc2)[nH]c2ccc(C3=NNC(=O)CC3)cc12`, in the assay on Rattus norvegicus [1], the ED1.5 stood at 0.08 mg/kg.

In the case of `CCOC(=O)c1cc2cc(C3=NNC(=O)CC3)ccc2[nH]1`, the ED1.5 in the assay with Rattus norvegicus [1] was 1.5 mg/kg.

Regarding `CC1(C)C(=O)NN=C1c1ccc2[nH]c(-c3ccncc3)cc2c1`, the ED1.5 with Rattus norvegicus [1] came out at 0.25 mg/kg.

As to `Cc1c(-c2ccncc2)[nH]c2ccc(C3=NNC(=O)CC3C)cc12` (stereo not given), the ED1.5 in the assay on Rattus norvegicus [1] is 0.02 mg/kg.

For the compound `Cc1[nH]c(=O)c(C#N)cc1-c1ccncc1` [MILRINONE], the ED1.5 was found to be 0.04 mg/kg in the assay with Felis catus [2] and 0.15 mg/kg in the assay with Rattus norvegicus [1]. The same compound gave a Max in the assay on Rattus norvegicus [3] of 3.4 mHg/s.

Regarding `COc1ccc(-c2nc3cc(C4=NNC(=O)CC4C)ccc3[nH]2)cc1` (stereo not given) [PIMOBENDAN], the ED1.5 worked out at 0.6 mg/kg in the assay on Felis catus [2] and 1.31 mg/kg in the assay with Rattus norvegicus [1]. The compound also returned a Max in the assay on Felis catus [4] of 2.9 mHg/s.
